The results in this text go back to ChEMBL document CHEMBL1158040, “Biological activities and 3D QSAR studies of a series of Delisea pulchra (cf. fimbriata) derived natural products” (J Nat Prod, 2006).

Data set [1] has as its system Escherichia coli. Kind of data set: Antimicrobial activity against Escherichia coli at 10 ug. It is filed as functional, organism-based. In outline:
(§1)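 Direct bioautography: each compound is spotted onto TLC plates and the solvent evaporated. The test organism is then grown directly on the plate. Growth inhibition is scored at the spot as active (+) or very active (++). Where a number is given, it is the radius in mm of the inhibition zone around the spot.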

The subject of data set [2] is Escherichia coli. The data set can be described thus: Antimicrobial activity against Escherichia coli at 5 ug. It is filed as functional, organism-based. In outline:
as §1

The subject of data set [3] is Escherichia coli. The data set can be described thus: Antimicrobial activity against Escherichia coli at 1 ug. It is filed as functional, organism-based. In outline:
as §1

Data set [4] deals with Escherichia coli. The data set can be described thus: Antimicrobial activity against Escherichia coli at 0.1 ug. Type of data set: functional, organism-based. In outline: as §1
The subject of data set [5] is Micrococcus luteus. The data set can be described thus: Antimicrobial activity against Micrococcus luteus at 10 ug. It is filed as functional, organism-based. In outline:
as §1

The test system of data set [6] is Micrococcus luteus. The data set can be described thus: Antimicrobial activity against Micrococcus luteus at 5 ug. It is filed as functional, organism-based. The method, boiled down:
as §1

The subject of data set [7] is Micrococcus luteus. Kind of data set: Antimicrobial activity against Micrococcus luteus at 1 ug. It is filed as functional, organism-based. In outline: as §1
In data set [8] the test system is Bacillus subtilis. The data set can be described thus: Antimicrobial activity against Bacillus subtilis at 10 ug. Type of data set: functional, organism-based. In outline: as §1
The subject of data set [9] is Bacillus subtilis. The data set can be described thus: Antimicrobial activity against Bacillus subtilis at 5 ug. Type of data set: functional, organism-based. The method, boiled down:
as §1

Data set [10] has as its system Bacillus subtilis. Kind of data set: Antimicrobial activity against Bacillus subtilis at 1 ug. It is filed as functional, organism-based. In outline:
as §1

For data set [11], the system named is Penicillium oxalicum. The data set can be described thus: Antimicrobial activity against Penicillium oxalicum at 10 ug. As to conditions: read-out: IZ. Type of data set: functional. The method, boiled down: as §1
Data set [12] deals with Penicillium oxalicum. The data set can be described thus: Antimicrobial activity against Penicillium oxalicum at 5 ug. Type of data set: functional. As to conditions: read-out: IZ. The method, boiled down:
as §1

For data set [13], the system named is Penicillium oxalicum. The data set can be described thus: Antimicrobial activity against Penicillium oxalicum at 1 ug. Type of data set: functional. Conditions: read-out: IZ. The method, boiled down:
as §1

Data set [14] deals with Penicillium oxalicum. The data set can be described thus: Antimicrobial activity against Penicillium oxalicum at 0.1 ug. It is filed as functional. The method, boiled down: as §1
Data set [15] in a line: Inhibition of PKC.
The nature of data set [16]: Inhibition of TK assessed as residual activity at 200 ug/ml. The method, boiled down: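 The enzyme was tyrosine kinase p56lck, with test compounds at 200 μg/mL. The read-out is the remaining enzyme activity.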
Data set [17] deals with Monocyte. Kind of data set: Inhibition of LPS-stimulated IL1 production in human monocytes. It is filed as functional, cell-based.
Data set [18] relates to Penicillium oxalicum. The data set can be described thus: Antimicrobial activity against Penicillium oxalicum at 0.01 ug. It is filed as functional. In outline:
as §1

Data set [19] deals with Monocyte. The data set can be described thus: Inhibition of IL1 biosynthesis in human monocytes. It is filed as functional, cell-based.
For the next data set, the system named is Lu1. The data set can be described thus: Cytotoxicity against human Lu1 cells. Type of data set: functional. As to conditions: read-out: ED50 (the source's name).
Data set [20] has as its system KB. Kind of data set: Cytotoxicity against human KB cells. Type of data set: functional. Conditions: read-out: ED50 (the source's name).
Data set [21] concerns KB. Kind of data set: Cytotoxicity against vinblastine-sensitive human KB cells. As to conditions: read-out: ED50 (the source's name). It is filed as functional.
The subject of data set [22] is KB. The data set can be described thus: Cytotoxicity against vinblastine-resistant human KB cells. It is filed as functional. Conditions: read-out: ED50 (the source's name). The method, boiled down:
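The vinblastine-resistant KB-V1 line was tested both with and without added vinblastine in the cultured tumour-cell cytotoxicity panel. Results are reported as ED50.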

A further data set concerns LNCaP. Kind of data set: Cytotoxicity against human LNCAP cells. It is filed as functional. Conditions: read-out: ED50 (the source's name).
The subject of another data set is ZR-75-1. Kind of data set: Cytotoxicity against human ZR-75-1 cells. Conditions: read-out: ED50 (the source's name). It is filed as functional.
Data set [23] concerns Micrococcus luteus. Kind of data set: Antimicrobial activity against Micrococcus luteus at 0.1 ug. It is filed as functional, organism-based. In outline: as §1
Data set [24] concerns Plasmodium falciparum. The data set can be described thus: Antimalarial activity against chloroquine-sensitive Plasmodium falciparum D6. Type of data set: functional, organism-based. The method, boiled down: (§2)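 In vitro growth inhibition of Plasmodium falciparum clones D6 (chloroquine-sensitive) and W2 (chloroquine-resistant); IC50 reported in μg/mL.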
Data set [25] has as its system Plasmodium falciparum. The data set can be described thus: Antimalarial activity against chloroquine-resistant Plasmodium falciparum W2. It is filed as functional, organism-based. In outline: as §2
Data set [26] is described as follows: Selectivity index, ratio of IC50 for human KB cells to IC50 for Plasmodium falciparum D6. As to conditions: KB cells versus Plasmodium falciparum D6, read-out: Ratio IC50. It is filed as toxicity, cell-based. The method, boiled down: (§3)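 Plasmodium falciparum clones were assayed in vitro: D6 (chloroquine-sensitive) and W2 (chloroquine-resistant). IC50 is in μg/mL. The selectivity index is the ratio of the antimalarial to the cytotoxic activity.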

Data set [27] is described as follows: Selectivity index, ratio of IC50 for human KB cells to IC50 for Plasmodium falciparum W2. Type of data set: toxicity, cell-based. As to conditions: KB cells versus Plasmodium falciparum W2, read-out: Ratio IC50. In outline:
as §3

For data set [28], the target named is Human immunodeficiency virus type 1 reverse transcriptase (Human immunodeficiency virus 1, UniProt Q72547). Kind of data set: Inhibition of HIV1 RT at 200 uM. In outline: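 HIV-1 reverse transcriptase inhibition was measured in an ELISA-based system.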

Values after ≈ are worked out from the molar mass of the structure shown. Active and inactive are the calls of the source. No cut-off for these calls is given here.

In the case of `CCC(CCC(=O)C(Br)=C(Br)Br)OC(C)=O` (configuration not stated), the outcome in the data set on Escherichia coli [1], in the data set on Escherichia coli [2], in the data set on Bacillus subtilis [8] and with Bacillus subtilis [9] was Active. Further, the result with Escherichia coli [3], in the data set on Escherichia coli [4], in the data set with Micrococcus luteus [5], with Micrococcus luteus [6], in the data set with Micrococcus luteus [7] and with Bacillus subtilis [10] was inactive. For the same compound, the result in the data set with Penicillium oxalicum [14] and in the data set on Penicillium oxalicum [18] was inactive. Besides, in the data set with Penicillium oxalicum [11], the zone of inhibition at 10 µg/disc came to 8 mm. Besides, the zone of inhibition at 5 µg/disc in the data set on Penicillium oxalicum [12] stood at 9 mm. The zone of inhibition at 1 µg/disc in the data set with Penicillium oxalicum [13] was 6 mm. The figures for the IC50 (in data set [15]; in the data set with Monocyte [17]; with Monocyte [19]) were no less than 200000 nM, 2000 nM and 2000 nM, respectively. In addition, the Activity in data set [16] came to 31.7%.
Take `CCC[C@@H](OC(C)=O)C1=C(Br)C(=C(Br)Br)OC1=O`: the EC50 in the data set with Lu1 was 1.1 µg/mL (≈ 2.46 µM); in the data set on KB [20], 0.3 µg/mL (≈ 0.671 µM); in the data set on KB [21] it was 0.5 µg/mL (≈ 1.12 µM); in the data set on KB [22] it was 3.5 µg/mL (≈ 7.83 µM); in the data set on LNCaP it was 2.1 µg/mL (≈ 4.7 µM); in the data set on ZR-75-1, less than 0.1 µg/mL. In addition, the result in the data set with Escherichia coli [1], with Escherichia coli [2], in the data set with Micrococcus luteus [5], in the data set with Micrococcus luteus [6], with Micrococcus luteus [7] and in the data set on Micrococcus luteus [23] was Active. For the same compound, the outcome with Bacillus subtilis [8], with Bacillus subtilis [9] and with Bacillus subtilis [10] was Active. Also, the outcome in the data set on Escherichia coli [3] and in the data set with Escherichia coli [4] was inactive. Moreover, the zone of inhibition at 10 µg/disc with Penicillium oxalicum [11] is 12 mm. Moreover, the zone of inhibition at 5 µg/disc with Penicillium oxalicum [12] worked out at 14 mm. For the same compound, the zone of inhibition at 1 µg/disc in the data set on Penicillium oxalicum [13] amounted to 10 mm. In the data set with Penicillium oxalicum [14] (read-out: IZ), the zone of inhibition at 0.1 µg/disc came out at 6 mm. Further, the IC50 (usually the point on the concentration scale where inhibition reaches its midpoint) in the data set on Plasmodium falciparum [24] was determined as 2.2 µg/mL (≈ 4.92 µM); in the data set with Plasmodium falciparum [25], 9.1 µg/mL (≈ 20.4 µM); in data set [28] it was 700000 nM. Besides, the selectivity ratio in data set [26] and in data set [27] was less than 1 throughout. Also, the Activity in [16] is 1.9%. In addition, the zone of inhibition at 0.01 µg/disc with Penicillium oxalicum [18] (read-out: IZ) is 3 mm.
On to `C=C[C@H]1CN2CC[C@H]1C[C@H]2[C@H](O)c1ccnc2ccc(OC)cc12` [QUININE], for which, in the data set with KB [20], the EC50 is greater than 20 µg/mL. For the same compound, the IC50 in the data set on Plasmodium falciparum [24] was determined as 0.011 µg/mL (≈ 0.0339 µM); in the data set with Plasmodium falciparum [25], 0.029 µg/mL (≈ 0.0894 µM). In addition, the selectivity ratio is greater than 1830 in [26] and greater than 700 in [27].
Taken in the same sequence, the figures for `OC(c1cc(C(F)(F)F)nc2c(C(F)(F)F)cccc12)C1CCCCN1` (configuration not stated) [MEFLOQUINE] were 3.5 µg/mL (≈ 9.25 µM), 0.005 µg/mL (≈ 0.0132 µM), 0.001 µg/mL (≈ 0.00264 µM), 710 and 4380.
